Bioassay records (PubChem)
EBV gp42 block = EBV gp42 inhibition | Q1HVG2 | Fluorescence polarization binding assay, mP read-out | inhibition, % (tested at 21.74 µM) | 0.42% of 220,000 active | AID 1085; in the data active = inhibition above about 50%
Target sequence (Q1HVG2 whole entry, looked up): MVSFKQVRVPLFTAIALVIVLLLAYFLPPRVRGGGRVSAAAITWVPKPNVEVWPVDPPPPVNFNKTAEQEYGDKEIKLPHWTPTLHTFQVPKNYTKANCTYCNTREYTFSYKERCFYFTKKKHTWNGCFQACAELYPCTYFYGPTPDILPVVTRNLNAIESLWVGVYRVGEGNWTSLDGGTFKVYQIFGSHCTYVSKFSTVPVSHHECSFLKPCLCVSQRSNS
HCV core dimer = HCV core protein dimerization inhibition; TR-FRET GST/Flag-core106 dimerization, 1536-well; inhibition, % at 5 µM; 0.33% of 300,000 active;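 active = inhibition above the mean of all tested compounds plus 3 SD, set per screening campaign, cut at about 45% in these data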
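test system = GST/Flag-tagged HCV core106 proteins | probe or stimulus = Eu donor and XL665 acceptor anti-tag antibodies | times = compound-protein-antibody incubation 4 h at 22.5 °C | signal = TR-FRET, excitation 340 nm, emission 617 and 671 nm | measure = percent inhibition of core106 dimerization signal | controls = wells lacking GST-core106 and wells with excess unlabelled core106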
HCV NS3 hel inh = HCV NS3 helicase inhibition. 0.56% of 290,000 active. NS3 helicase DNA unwinding, Cy5 molecular beacon fluorescence. inhibition, % at 10.9 µM;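 active = inhibition above the mean of all tested compounds plus 3 SD, set per campaign, cut at about 35% in these data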;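 also: 0% = DMSO wells and 100% = thioflavine S control wells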
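Control set: DMSO versus 110 µM thioflavine S; Material: NS3 helicase fragment of HCV; Measured by: Cy5 fluorescence at 0 and 60 min, beacon hairpin quenching; Read-out basis: percent inhibition from t60/t0 fluorescence ratio; Times: reaction time 60 min, 25 °C; Repeats: single replicate; Compound dosing: single dose, 10.9 µM nominal final, DMSO 0.8% final.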
EBNA-1 inhibitor = blocks EBNA-1 binding to DNA; EBNA-1 DNA binding, fluorescence polarization; inhibition, % at 14.8 µM; 0.34% of 300,000 active; in the data active = inhibition above about 28%
GPR7 antag = antagonists of human GPR7 (neuropeptides B/W receptor 1); P48145; GPR7-expressing cells, fluorescence antagonist assay; inhibition, % at 4.4 µM; 1.1% of 290,000 active; AID 1861; in the data active = inhibition above about 16%, passing the limit was not always enough;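 also: cells stimulated with the agonist NPW; 0% = agonist with vehicle and 100% = vehicle without agonist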
Target sequence (P48145 whole entry, looked up): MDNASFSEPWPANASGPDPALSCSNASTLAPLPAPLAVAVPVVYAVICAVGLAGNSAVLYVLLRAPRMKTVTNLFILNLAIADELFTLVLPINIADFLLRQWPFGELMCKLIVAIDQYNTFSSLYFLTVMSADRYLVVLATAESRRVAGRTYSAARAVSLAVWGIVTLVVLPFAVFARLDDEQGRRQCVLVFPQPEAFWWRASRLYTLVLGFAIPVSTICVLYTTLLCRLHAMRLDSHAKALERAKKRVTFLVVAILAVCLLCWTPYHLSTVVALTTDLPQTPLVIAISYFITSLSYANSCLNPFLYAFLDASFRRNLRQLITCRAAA
ZTA counter = blocks Epstein-Barr virus ZTA, an EBNA-1 counter-screen; ZTA-DNA binding, fluorescence polarization; inhibition, % at 11 µM; 0.15% of 320,000 active; P03206; in the data active = inhibition above about 33%
Numbers without * were called inactive. Only some compounds are listed: those with a hit (about 2.3% of all), similar ones and a draw of the others.

How did O=c1[nH]c(=O)n(Cc2ccccc2)c(O)c1/C=C1\C=Nc2ccccc21 do in these assays?
EBV gp42 block: 89.9*; HCV core dimer: 5.2; HCV NS3 hel inh: 9.3; EBNA-1 inhibitor: -15.0; GPR7 antag: -5.4; ZTA counter: 5.3

Results for C=C1C(=O)O[C@@H]2C[C@@H](C)[C@H]3C=CC(=O)[C@]3(O)C[C@@H]12 ?
EBV gp42 block: -2.4; HCV core dimer: 46.6*; EBNA-1 inhibitor: 6.7; ZTA counter: 1.4

What do the screens show for `CCCC(=O)NC(Oc1ccc(C(C)=O)cc1)C(Cl)(Cl)Cl` (configuration not stated)?
EBV gp42 block: 62.9*; HCV core dimer: -0.5; HCV NS3 hel inh: 12.8; EBNA-1 inhibitor: -0.1; GPR7 antag: -7.0; ZTA counter: 9.3

How did CCN(CCCl)Cc1ccccc1Br do in these assays?
HCV core dimer: -3.6; EBNA-1 inhibitor: -1.9; ZTA counter: -5.2

What do the screens show for `O=c1[nH]c(=O)n(Cc2ccc(F)cc2)c(O)c1/C=N/Nc1ccccc1`?
EBV gp42 block: -14.1; HCV core dimer: -2.0; HCV NS3 hel inh: 9.9; EBNA-1 inhibitor: 7.3; GPR7 antag: -13.8; ZTA counter: -2.2

How did O=[N+]([O-])c1ccc(CNCCc2ccccc2)cc1 do in these assays?
HCV core dimer: 3.0; HCV NS3 hel inh: -5.7; EBNA-1 inhibitor: 9.9; GPR7 antag: -6.8; ZTA counter: 0.9

How did Cc1ccccc1C(=O)NC(Oc1ccccc1)C(Cl)(Cl)Cl (configuration not stated) do in these assays?
EBV gp42 block: -7.9; HCV core dimer: 4.4; HCV NS3 hel inh: 1.3; EBNA-1 inhibitor: 3.2; GPR7 antag: -6.9; ZTA counter: 0.1

How did CCCCCOc1ccc(C)cc1CN(CCCl)CCCl do in these assays?
EBV gp42 block: -9.8; HCV core dimer: 2.2; HCV NS3 hel inh: 0.3; EBNA-1 inhibitor: -5.0; GPR7 antag: 30.1*; ZTA counter: -7.2

How did CC1(C)COC(Nc2cccc(Cl)c2)=N1 do in these assays?
EBV gp42 block: -18.7; HCV core dimer: -0.8; HCV NS3 hel inh: 1.9; EBNA-1 inhibitor: 1.9; GPR7 antag: 2.4; ZTA counter: -4.4

What do the screens show for `COc1ccc(-c2nc3ccc(C(=O)N4CCC5(CC4)OCCO5)cc3nc2-c2ccc(OC)cc2)cc1`?
HCV core dimer: 17.8; HCV NS3 hel inh: -9.8; EBNA-1 inhibitor: -16.3; GPR7 antag: 12.6; ZTA counter: 1.3

Results for O=c1c2ccccc2nc(-c2ccccc2)n1-c1ccc(O)cc1 ?
EBV gp42 block: -6.5; HCV core dimer: 1.4; HCV NS3 hel inh: 7.1; EBNA-1 inhibitor: 3.8; GPR7 antag: -4.3; ZTA counter: -1.5

Results for CC1CCN(c2cc(Br)c([N+](=O)[O-])cc2F)CC1 ?
EBV gp42 block: -17.1; HCV core dimer: 1.2; HCV NS3 hel inh: 1.8; EBNA-1 inhibitor: -3.1; GPR7 antag: -18.4; ZTA counter: -12.7

How did CN(C)[C@@H]1C(=O)C(C(N)=O)=C(O)[C@@]2(O)C(=O)C3=C(O)c4c(O)cccc4[C@@](C)(O)[C@H]3C[C@@H]12 do in these assays?
HCV core dimer: 52.1*; EBNA-1 inhibitor: 22.2; ZTA counter: 6.9

Results for CCOc1ccc([N+](=O)[O-])cc1CNCCc1ccccc1 ?
EBV gp42 block: -12.2; HCV core dimer: -3.7; HCV NS3 hel inh: -5.4; EBNA-1 inhibitor: -10.6; GPR7 antag: 44.1*; ZTA counter: -7.0

What do the screens show for `COc1ccccc1CN1CCN(C(=O)COc2cccc(C)c2)CC1`?
EBV gp42 block: -33.2; HCV core dimer: -5.6; HCV NS3 hel inh: 0.8; EBNA-1 inhibitor: -5.0; GPR7 antag: 14.5*; ZTA counter: -6.1

How did COc1ccc(N=Cc2c(O)n(Cc3ccccc3)c(=S)[nH]c2=O)c(OC)c1 do in these assays?
EBV gp42 block: 89.8*; HCV core dimer: 0.7; HCV NS3 hel inh: 4.4; EBNA-1 inhibitor: 4.8; GPR7 antag: -4.2; ZTA counter: -13.7

How did CN(C)[C@@H]1C(=O)C(C(N)=O)=C(O)[C@@]2(O)C(=O)C3=C(O)c4c(O)ccc(Cl)c4[C@@](C)(O)C3C[C@@H]12 (some centres not stated) do in these assays?
EBV gp42 block: -6.2; HCV NS3 hel inh: 31.2; GPR7 antag: 7.5

What do the screens show for `CN1C(=O)NC(=O)/C(=C/c2ccc([N+](=O)[O-])o2)C1=O`?
EBV gp42 block: -9.4; HCV core dimer: -1.5; HCV NS3 hel inh: 18.3; EBNA-1 inhibitor: -0.9; GPR7 antag: 19.4; ZTA counter: 16.5

How did CCOc1ccc(-c2c(C)n(-c3ccc(OCC)cc3)c3[n+]2CCCCC3)cc1 do in these assays?
EBV gp42 block: 3.2; HCV core dimer: -3.4; HCV NS3 hel inh: -47.4; EBNA-1 inhibitor: -6.8; GPR7 antag: 45.9*; ZTA counter: -17.2

How did O=C1NC(=O)N(c2ccccc2)C(=O)/C1=C\c1ccc([N+](=O)[O-])o1 do in these assays?
EBV gp42 block: -11.8; HCV core dimer: 2.4; HCV NS3 hel inh: 34.1; EBNA-1 inhibitor: -1.8; GPR7 antag: -11.2; ZTA counter: 41.5*

What do the screens show for `Cc1ccccc1-n1c(O)c(/C=C2/C(c3ccccc3)=Nc3ccccc32)c(=O)[nH]c1=O`?
EBV gp42 block: -11.9; HCV core dimer: -34.2; HCV NS3 hel inh: 26.0; EBNA-1 inhibitor: -2.5; GPR7 antag: 29.0*; ZTA counter: -4.5

How did Oc1cccc2nc3ccccc3nc12 do in these assays?
EBV gp42 block: -12.9; HCV core dimer: -29.3; HCV NS3 hel inh: -3.2; EBNA-1 inhibitor: -1.6; GPR7 antag: -12.9; ZTA counter: -18.4

What do the screens show for `CN1C(=O)C(Cc2c[nH]c3ccccc23)C(=O)N(C)C1=O`?
EBV gp42 block: 104.5*; HCV NS3 hel inh: 4.8; GPR7 antag: -18.6

How did CC(C)c1ccccc1NC1=NCCCS1 do in these assays?
HCV core dimer: 8.3; HCV NS3 hel inh: 0.5; EBNA-1 inhibitor: 3.4; GPR7 antag: 0.8; ZTA counter: -8.8

Results for O=c1cc(C(F)(F)F)c2cc3c4c(c2o1)CCCN4CCC3 ?
EBV gp42 block: 149.6*; HCV core dimer: 5.5; HCV NS3 hel inh: 10.4; EBNA-1 inhibitor: 2.4; GPR7 antag: 11.8; ZTA counter: 2.1

Results for CC[C@@H]1C=CC=CC[C@H](C)[C@@H](O)[C@@H](C)C(=O)[C@H](C)[C@@H](O)[C@H](C)C(=O)[C@H](C)[C@@H](O)[C@H](C)C=CC(=O)O[C@H]2[C@@H](C)[C@@H](CC1)O[C@@]1(CC[C@@H](C)[C@@H](C[C@H](C)O)O1)[C@@H]2C ?
HCV core dimer: -12.1; EBNA-1 inhibitor: 2.3; ZTA counter: -16.2

Results for C=CCn1c(O)c(C(CC)=Nc2ccc(N(C)C)cc2)c(=O)[nH]c1=O ?
EBV gp42 block: -15.2; HCV core dimer: 0.3; HCV NS3 hel inh: 20.3; EBNA-1 inhibitor: 126.8*; GPR7 antag: -13.0; ZTA counter: 137.6*

Results for Cc1cccc(-n2c(O)c(/C=C3/C(c4ccccc4)=Nc4ccccc43)c(=O)[nH]c2=O)c1 ?
EBV gp42 block: -1.7; HCV core dimer: -15.6; HCV NS3 hel inh: -1.7; EBNA-1 inhibitor: -6.2; GPR7 antag: 8.7; ZTA counter: 6.1
